This note sets out measurements from ChEMBL document CHEMBL3232799, “Design, synthesis and biological evaluation of new 5-nitro benzimidazole derivatives as AT1 antagonists with anti-hypertension activities” (Bioorg Med Chem, 2014).

Experiment [1] can be described thus: Displacement of [125I]-angiotensin 2 from angiotensin AT1 receptor in VSMC of Sprague-Dawley rat thoracic aorta after 60 mins by gamma-counting. The class given is tissue-based. The essentials: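 VSMCs explant-cultured from SD rat thoracic aorta (collagenase digestion, DMEM + 15% FBS), passages 3-7. Cells incubated with 0.1 nM 125I-angiotensin II plus compound (final 1e-6 to 1e-12 M), 60 min, 37°C. Nonspecific binding defined with 1 µM AII. Cells washed with PBS, lysed in 0.1 M NaOH, gamma-counted. IC50 from regression of displacement curves; Ki = IC50/(1+[L]/Kd).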
A general note: In a radioligand displacement assay an active substance lowers the binding of a labelled ligand.

Experiment [2] concerns Rattus norvegicus. The experiment in a line: Antihypertensive activity in spontaneous hypersensitive […] rat model assessed as reduction of blood pressure at 10 mg/kg, po measured for 1 to 24 hrs. Type of experiment: functional. The method, boiled down:
(§1)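 Spontaneously hypertensive rats (250-300 g), randomized into groups of 10. Compound suspended in 0.5% sodium carboxymethyl cellulose, oral dosing at 5 and 10 mg/kg; vehicle-only negative control and losartan 10 mg/kg positive control. Mean blood pressure recorded under sodium pentobarbital anesthesia (40 mg/kg, i.p.). Significance versus control at p < 0.05 or 0.01.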

The test system of experiment [3] is Rattus norvegicus. Kind of experiment: Antihypertensive activity in renal hypersensitive Sprague-Dawley rat model assessed as reduction of blood pressure at 10 mg/kg, po measured for 1 to 24 hrs. Type of experiment: functional, organism-based. Details: dose 10 mg/kg. The method, boiled down:
(§2)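 Renal hypertension induced in Sprague-Dawley rats (250-350 g) by complete ligation of the left renal artery under sodium pentobarbital (40 mg/kg); rats with SBP above 160 mmHg used. Groups of 10. Compound suspended in 0.5% sodium carboxymethyl cellulose and given orally at 5 and 10 mg/kg; vehicle control and losartan 10 mg/kg. Mean blood pressure measured under pentobarbital (40 mg/kg, i.p.) anesthesia.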

Experiment [4] has as its system Rattus norvegicus. The experiment in a line: Antihypertensive activity in spontaneous hypersensitive […] rat model assessed as reduction of blood pressure at 5 mg/kg, po measured after 4 to 5 hrs. Type of experiment: functional. The method, boiled down:
as §1

Experiment [5] deals with Rattus norvegicus. The experiment in a line: Antihypertensive activity in spontaneous hypersensitive […] rat model assessed as reduction of blood pressure at 10 mg/kg, po measured after 4 to 5 hrs. The class given is functional. The essentials: as §1
For experiment [6], the system named is Rattus norvegicus. The experiment in a line: Antihypertensive activity in renal hypersensitive Sprague-Dawley rat model assessed as reduction of blood pressure at 5 to 10 mg/kg, po measured for 1 to 24 hrs. Type of experiment: functional, organism-based. The essentials:
as §2

Experiment [7] relates to Rattus norvegicus. Kind of experiment: Antihypertensive activity in spontaneous hypersensitive […] rat model assessed as duration of reduction of blood pressure at 5 to 10 mg/kg, po. As to conditions: dose mg/kg 5-10. Type of experiment: functional. The essentials: as §1
Experiment [8] has as its system Rattus norvegicus. Kind of experiment: Antihypertensive activity in spontaneous hypersensitive […] rat model assessed as reduction of blood pressure at <5 to 10 mg/kg, po measured for 1 to 24 hrs. The class given is functional, organism-based. The arrangement: dose 10 mg/kg. The essentials:
as §1

Molecules are shown by their SMILES. The source made the active and inactive calls. The rule behind the calls is not given here.

What is called IC50 is the midpoint of a concentration-inhibition curve. One may read the Ki as the equilibrium dissociation constant of an inhibitor or competing ligand from its target. Read a high Ki as weaker binding. On to `CCCCc1nc2cc([N+](=O)[O-])ccc2n1Cc1ccc2c(ccn2-c2ccccc2C(=O)O)c1`, for which, in experiment [1], the IC50 came to 5.11 nM and affinity was put at a Ki of 4.89 nM. Also, the Activity in the experiment with Rattus norvegicus [2] is 32 mmHg. For the same molecule, the result with Rattus norvegicus [3] was Active.
Consider `CCCCc1nc2cc([N+](=O)[O-])ccc2n1Cc1cccc2c1ccn2-c1ccccc1C(=O)O`, for which the IC50 in experiment [1] was 1.03 nM. The molecule further had a Ki in experiment [1] of 0.97 nM. In addition, the Activity with Rattus norvegicus [4] came to 30 mmHg; in the experiment with Rattus norvegicus [5], 41 mmHg. In addition, in the experiment on Rattus norvegicus [6], the outcome was Active. The Time in the experiment with Rattus norvegicus [7] was determined as 24 h.
As for `CCc1nc2cc([N+](=O)[O-])ccc2n1Cc1cccc2c1ccn2-c1ccccc1C(=O)O`, in experiment [1], the IC50 came to 4.12 nM and affinity was put at a Ki of 3.04 nM. Further, the Activity in the experiment on Rattus norvegicus [2] amounted to 30 mmHg. Further, the result in the experiment with Rattus norvegicus [3] was Active.
Taken in the same sequence, the figures for `CCCc1nc2cc([N+](=O)[O-])ccc2n1Cc1ccc2c(ccn2-c2ccccc2C(=O)O)c1` were 3.32 nM, 2.22 nM, 28 mmHg and “Active”.
As for `CCCCCc1nc2cc([N+](=O)[O-])ccc2n1Cc1cccc2c1ccn2-c1ccccc1C(=O)O`, in experiment [1], the IC50 stood at 15.7 nM and the Ki amounted to 13.4 nM. Moreover, the result with Rattus norvegicus [8] was inactive. Moreover, the outcome with Rattus norvegicus [6] was inactive.
In experiment [1], `CCCc1nc2cc([N+](=O)[O-])ccc2n1Cc1cccc2c1ccn2-c1ccccc1C(=O)O` displayed an IC50 of 5.43 nM and a Ki of 4.23 nM. Further, the result in the experiment with Rattus norvegicus [8] was inactive. The result in the experiment on Rattus norvegicus [6] was inactive.
Turning to `CCCCc1nc(Cl)c(CO)n1Cc1ccc(-c2ccccc2-c2nnn[nH]2)cc1` [LOSARTAN], in experiment [1], the IC50 turned out to be 3.54 nM and the affinity, expressed as Ki, was 2.53 nM. The Activity in the experiment with Rattus norvegicus [2] is on record as 31 mmHg. Moreover, in the experiment on Rattus norvegicus [3], the result was Active.
